Data set [1] has as its target T1, Protein cereblon/Bromodomain-containing protein 3/Cullin-4A (Homo sapiens) (UniProt Q15059+Q96SW2+Q13619). The experiment in a line: Induction of cereblon/cullin 4A-mediated BRD3 degradation in human RS4:11 cells at 1 nM after 3 hrs in presence of proteosome inhibitor MG-132 by Western blot method. The format is cell-based.
The target in data set [2] is T2, Protein cereblon/Bromodomain-containing protein 2/Cullin-4A (Homo sapiens) (UniProt P25440+Q96SW2+Q13619). The experiment in a line: Induction of cereblon/cullin 4A-mediated BRD2 degradation in human RS4:11 cells at 1 nM after 3 hrs in presence of NAE inhibitor MLN4924 by Western blot method. The format is cell-based.
T2 sequence (P25440 whole entry, looked up): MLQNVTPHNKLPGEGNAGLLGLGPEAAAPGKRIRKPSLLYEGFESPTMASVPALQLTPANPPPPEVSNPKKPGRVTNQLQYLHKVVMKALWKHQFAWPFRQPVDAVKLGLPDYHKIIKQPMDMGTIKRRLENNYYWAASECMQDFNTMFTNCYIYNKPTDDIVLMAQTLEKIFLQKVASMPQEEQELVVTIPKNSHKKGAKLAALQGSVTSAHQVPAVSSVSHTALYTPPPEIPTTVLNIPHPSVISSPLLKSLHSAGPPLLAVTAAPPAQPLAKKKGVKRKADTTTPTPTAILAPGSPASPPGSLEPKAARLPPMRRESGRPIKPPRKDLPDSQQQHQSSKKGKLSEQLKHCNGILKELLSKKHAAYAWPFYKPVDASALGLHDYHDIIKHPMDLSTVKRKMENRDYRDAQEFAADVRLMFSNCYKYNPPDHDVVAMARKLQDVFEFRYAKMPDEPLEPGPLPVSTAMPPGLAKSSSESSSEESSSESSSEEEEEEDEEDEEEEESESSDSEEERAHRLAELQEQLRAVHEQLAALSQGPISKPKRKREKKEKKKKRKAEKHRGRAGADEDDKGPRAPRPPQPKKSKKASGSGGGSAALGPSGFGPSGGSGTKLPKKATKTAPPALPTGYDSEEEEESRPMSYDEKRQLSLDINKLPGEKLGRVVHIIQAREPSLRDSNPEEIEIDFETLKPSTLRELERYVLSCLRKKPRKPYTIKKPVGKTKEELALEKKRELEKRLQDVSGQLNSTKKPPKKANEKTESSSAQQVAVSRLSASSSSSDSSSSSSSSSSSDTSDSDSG
T2 sequence (Q13619 whole entry, looked up): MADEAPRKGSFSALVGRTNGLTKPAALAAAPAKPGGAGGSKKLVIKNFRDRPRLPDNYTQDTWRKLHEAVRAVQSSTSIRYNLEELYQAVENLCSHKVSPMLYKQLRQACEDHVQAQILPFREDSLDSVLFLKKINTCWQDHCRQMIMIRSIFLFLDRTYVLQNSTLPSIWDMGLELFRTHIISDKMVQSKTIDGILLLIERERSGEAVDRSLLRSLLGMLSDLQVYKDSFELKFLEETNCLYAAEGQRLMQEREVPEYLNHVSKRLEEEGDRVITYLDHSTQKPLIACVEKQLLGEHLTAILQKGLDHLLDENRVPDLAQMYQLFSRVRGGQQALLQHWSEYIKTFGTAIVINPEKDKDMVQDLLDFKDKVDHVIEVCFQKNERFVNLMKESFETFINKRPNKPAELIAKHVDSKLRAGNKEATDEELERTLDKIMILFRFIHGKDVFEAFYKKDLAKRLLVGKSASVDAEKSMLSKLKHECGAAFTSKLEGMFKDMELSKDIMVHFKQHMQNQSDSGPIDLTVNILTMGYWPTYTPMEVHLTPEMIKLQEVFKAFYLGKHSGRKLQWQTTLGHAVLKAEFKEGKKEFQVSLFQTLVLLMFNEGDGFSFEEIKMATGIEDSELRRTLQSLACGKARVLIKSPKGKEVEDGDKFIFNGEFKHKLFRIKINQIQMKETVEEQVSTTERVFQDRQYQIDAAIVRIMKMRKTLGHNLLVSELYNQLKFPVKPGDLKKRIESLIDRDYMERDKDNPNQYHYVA
T2 sequence (Q96SW2 whole entry, looked up): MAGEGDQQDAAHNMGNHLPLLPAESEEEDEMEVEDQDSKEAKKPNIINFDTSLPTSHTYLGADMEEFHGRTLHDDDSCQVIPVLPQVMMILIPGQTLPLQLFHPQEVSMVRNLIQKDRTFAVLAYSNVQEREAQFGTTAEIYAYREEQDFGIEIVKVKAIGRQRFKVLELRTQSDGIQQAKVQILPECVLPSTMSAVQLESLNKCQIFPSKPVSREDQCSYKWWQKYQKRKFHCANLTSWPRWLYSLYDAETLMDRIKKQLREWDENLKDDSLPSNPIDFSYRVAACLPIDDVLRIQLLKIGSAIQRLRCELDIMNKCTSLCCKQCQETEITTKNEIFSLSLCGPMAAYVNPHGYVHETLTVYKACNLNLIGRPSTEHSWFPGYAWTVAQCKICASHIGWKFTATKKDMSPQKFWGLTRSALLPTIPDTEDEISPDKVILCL
Data set [3] has as its target T3, Protein cereblon/Bromodomain-containing protein 4/Cullin-4A (Homo sapiens) (UniProt O60885+Q96SW2+Q13619). The experiment in a line: Induction of cereblon/cullin 4A-mediated BRD4 degradation in human RS4:11 cells at 1 nM after 3 hrs in presence of NAE inhibitor MLN4924 by Western blot method. The format is cell-based.
For data set [4], the target named is T3, Protein cereblon/Bromodomain-containing protein 4/Cullin-4A (Homo sapiens). In words: Induction of cereblon/cullin 4A-mediated BRD4 degradation in human RS4:11 cells at 0.03 nM after 24 hrs by Western blot method. The format is cell-based. Summed up: (§1)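 Western blot of RS4;11 cells (2 × 10⁶ cells/well) in RPMI 1640 with 10% FBS, 37 °C, 5% CO₂, used within three months of thawing. Compound exposure was 3 h or 24 h at the indicated concentrations. Cells were lysed in RIPA with protease inhibitors, and BRD2, BRD3 and BRD4 were detected with specific antibodies, with GAPDH as loading control.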

The target of data set [5] is T1, Protein cereblon/Bromodomain-containing protein 3/Cullin-4A (Homo sapiens). In words: Induction of cereblon/cullin 4A-mediated BRD3 degradation in human RS4:11 cells at 0.1 nM after 24 hrs by Western blot method. The format is cell-based. In a few lines:
as §1

Data set [6] addresses T2, Protein cereblon/Bromodomain-containing protein 2/Cullin-4A (Homo sapiens). The experiment in a line: Induction of cereblon/cullin 4A-mediated BRD2 degradation in human RS4:11 cells at 1 nM after 3 hrs in presence of BET inhibitor 4-((3-Cyclopropyl-1-ethyl-1H-pyrazol-5-yl)amino)-7-(3,5-dimethylisoxazol-4-yl)-6-methoxy-N-methyl-9H-pyrimido[4,5-b]-indole-2-carboxamide by Western blot method. The format is cell-based.

Data set [7] concerns the target T1, Protein cereblon/Bromodomain-containing protein 3/Cullin-4A (Homo sapiens). In words: Induction of cereblon/cullin 4A-mediated BRD3 degradation in human RS4:11 cells after 3 hrs by Western blot method. The format is cell-based. In a few lines:
(§2)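 RS4;11 cells (2 × 10⁶/well) treated for 3 h at the indicated concentrations. Lysed in RIPA with protease inhibitors and immunoblotted for BRD2, BRD3 and BRD4 with specific antibodies.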

The target in data set [8] is T3, Protein cereblon/Bromodomain-containing protein 4/Cullin-4A (Homo sapiens). In words: Induction of cereblon/cullin 4A-mediated BRD4 degradation in human RS4:11 cells after 3 hrs by Western blot method. The format is cell-based. In a few lines:
as §1

In data set [9] the target is T2, Protein cereblon/Bromodomain-containing protein 2/Cullin-4A (Homo sapiens). In words: Induction of cereblon/cullin 4A-mediated BRD2 degradation in human RS4:11 cells after 3 hrs by Western blot method. The format is cell-based. In a few lines:
as §2

Data set [10] relates to Mus musculus. In words: Increase in PARP cleavage in tumor of SCID mouse xenografted with human RS4:11 cells at 5 mg/kg administered as single dose measured up to 6 hrs by Western blot method. The format is functional, organism-based. In a few lines: (§3)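 SCID mice bearing subcutaneous RS4;11 tumors received a single 5 mg/kg iv dose. Sacrificed at 1, 3, 6 and 24 h, with vehicle controls at 6 h, two mice per time point. Tumors ground in liquid nitrogen and lysed in CHAPS buffer, then immunoblotted for BRD2/3/4, c-Myc, PARP/cleaved PARP and caspase-3/cleaved caspase-3. Actin served as loading control.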

Data set [11] has as its system Mus musculus. In words: Increase in caspase-3 cleavage in tumor of SCID mouse xenografted with human RS4:11 cells at 5 mg/kg administered as single dose measured up to 6 hrs by Western blot method. The format is functional, organism-based. In a few lines: as §3
Data set [12] is described as follows: Drug metabolism in mouse liver microsomes assessed as metabolite m1 formation at 10 uM after 20 to 40 mins in presence of beta-NADPH […]. The format is ADME, microsome.

This is an account of results in ChEMBL document CHEMBL4219021, “Discovery of a Small-Molecule Degrader of Bromodomain and Extra-Terminal (BET) Proteins with Picomolar Cellular Potencies and Capable of Achieving Tumor Regression” (J Med Chem, 2018).

Activity calls are given as the source filed them. The rule behind the calls is not given here.

T1 sequence (Q13619 whole entry, looked up): as the sequence (Q13619 whole entry, looked up) above
T1 sequence (Q15059 whole entry, looked up): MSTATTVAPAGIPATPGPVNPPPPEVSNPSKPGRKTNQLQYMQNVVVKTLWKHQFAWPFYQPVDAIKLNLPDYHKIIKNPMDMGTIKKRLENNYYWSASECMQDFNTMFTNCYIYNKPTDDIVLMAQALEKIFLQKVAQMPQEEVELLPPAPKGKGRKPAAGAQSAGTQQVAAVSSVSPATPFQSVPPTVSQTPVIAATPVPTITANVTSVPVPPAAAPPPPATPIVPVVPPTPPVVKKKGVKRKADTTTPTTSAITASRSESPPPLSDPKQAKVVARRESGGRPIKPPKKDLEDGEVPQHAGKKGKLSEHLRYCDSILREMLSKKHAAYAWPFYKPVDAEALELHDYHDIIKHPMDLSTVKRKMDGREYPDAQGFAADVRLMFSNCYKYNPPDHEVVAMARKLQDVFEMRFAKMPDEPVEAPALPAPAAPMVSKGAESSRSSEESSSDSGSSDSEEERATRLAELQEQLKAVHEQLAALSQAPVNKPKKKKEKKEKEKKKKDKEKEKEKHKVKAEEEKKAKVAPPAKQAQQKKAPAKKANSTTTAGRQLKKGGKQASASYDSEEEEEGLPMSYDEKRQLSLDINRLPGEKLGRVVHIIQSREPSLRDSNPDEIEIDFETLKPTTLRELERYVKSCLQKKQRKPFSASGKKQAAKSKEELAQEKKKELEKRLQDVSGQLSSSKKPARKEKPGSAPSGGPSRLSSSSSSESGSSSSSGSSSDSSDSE
T1 sequence (Q96SW2 whole entry, looked up): as the sequence (Q96SW2 whole entry, looked up) above

For `CCn1nc(C2CC2)cc1Nc1nc(C(=O)NCCCCCc2cccc3c2CN(C2CCC(=O)NC2=O)C3=O)nc2[nH]c3cc(-c4c(C)noc4C)c(OC)cc3c12` (configuration not stated), the result in data set [1], in data set [2], in data set [3] and in data set [6] was inactive. Besides, the outcome (in [4]; in data set [5]; with Mus musculus [10]; in the data set with Mus musculus [11]) was Active. Moreover, the Activity result in [7], in [8] and in data set [9] was “Dose-dependent effect” in each case. Further, in data set [12], the Drug metabolism entry is listed as “Metabolite_Detected”.
